{"source": "ChEMBL document CHEMBL3784930", "about": "“Design, synthesis and biological evaluation of N,N-3-phenyl-3-benzylaminopropanamide derivatives as novel cholesteryl ester transfer protein inhibitor” (Bioorg Med Chem, 2016)", "data": [{"species_on_record": "Homo sapiens", "assay": "Increase in HDL-cholestrol levels in mild dyslipidemia patient at 10 mg", "assay_type": "functional", "details": "not given", "units": {"Activity": "%"}, "values": [{"smiles": "CCOC(=O)N1c2ccc(C(F)(F)F)cc2[C@@H](N(Cc2cc(C(F)(F)F)cc(C(F)(F)F)c2)c2ncc(OCCCC(=O)O)cn2)C[C@H]1CC", "note": "[OBICETRAPIB]", "Activity": 179.1}]}, {"species_on_record": "Homo sapiens", "assay": "Reduction in LDL-cholestrol levels in mild dyslipidemia patient at 5 to 10 mg", "assay_type": "functional", "set-up": "scale not given: the % may be the effect or the level left", "details": "not given", "units": {"Activity": "%"}, "values": [{"smiles": "CCOC(=O)N1c2ccc(C(F)(F)F)cc2[C@@H](N(Cc2cc(C(F)(F)F)cc(C(F)(F)F)c2)c2ncc(OCCCC(=O)O)cn2)C[C@H]1CC", "note": "[OBICETRAPIB]", "Activity": 45.3}]}, {"test_system": "Syrian golden hamster", "assay": "Antidyslipidemic activity in high cholesterol/lipid diet fed golden syrian hamster assessed as increase in HDL-cholesterol levels at 30 mg/kg/day, po administered for 2 weeks relative to control", "assay_type": "functional, Mesocricetus auratus", "details": "not given", "outline": "(§1)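 Male Golden Syrian hamsters (8 weeks old, 120-130 g) were randomized by weight into control and treated groups (n = 6). Dyslipidemia was induced with a high cholesterol and lipid diet for 5 weeks. Dosing was oral at 30 mg/kg/day for two weeks in ethanol/cremophor/saline 5:5:90. Blood was drawn from the orbit, and serum lipid levels were compared with controls.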", "units": {"Activity": "%"}, "values": [{"smiles": "CCOC(=O)c1ccc(N2CCN(C(=O)CCN(Cc3ccc(F)cc3)c3cccc(Oc4ccccc4)c3)CC2)cc1", "Activity": 21.7}]}, {"molecular_target": "T1, Cholesteryl ester transfer protein (Homo sapiens, UniProt P11597)", "T1 sequence (P11597 whole entry)": "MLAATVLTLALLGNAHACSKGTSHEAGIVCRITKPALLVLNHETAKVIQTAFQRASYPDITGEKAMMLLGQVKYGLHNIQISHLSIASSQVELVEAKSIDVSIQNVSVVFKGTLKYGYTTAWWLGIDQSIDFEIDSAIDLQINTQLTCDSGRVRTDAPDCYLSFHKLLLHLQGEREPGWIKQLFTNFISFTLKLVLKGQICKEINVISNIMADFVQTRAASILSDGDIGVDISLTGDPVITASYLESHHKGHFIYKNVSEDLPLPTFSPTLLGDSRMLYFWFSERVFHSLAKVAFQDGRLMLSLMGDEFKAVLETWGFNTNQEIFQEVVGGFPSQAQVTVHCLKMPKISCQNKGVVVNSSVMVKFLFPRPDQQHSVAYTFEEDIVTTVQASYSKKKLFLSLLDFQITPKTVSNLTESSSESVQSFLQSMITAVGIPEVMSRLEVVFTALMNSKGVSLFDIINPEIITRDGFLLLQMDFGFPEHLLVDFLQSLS", "assay": "Inhibition of full-length human recombinant CETP expressed in CHO cells by BODIPY-CE fluorescence assay", "assay_type": "cell-based", "details": "not given", "units": {"IC50": "µM"}, "values": [{"smiles": "COc1ccc(N2CCN(C(=O)CCN(Cc3ccc(F)cc3)c3cccc(Oc4ccccc4)c3)CC2)cc1", "IC50": 2.8}, {"smiles": "O=C(CCN(Cc1ccc(F)cc1)c1ccc(Cl)c(Cl)c1)NC1CCCCC1", "IC50": 10.7}, {"smiles": "O=C(CCN(Cc1ccc(F)cc1)c1ccc(Cl)c(C(F)(F)F)c1)N1CCN(c2ccccc2)CC1", "IC50": 37.8}, {"smiles": "COc1ccc(N2CCN(C(=O)CCN(Cc3ccc(F)cc3)c3ccc(Cl)c(Cl)c3)CC2)cc1", "IC50": 3.5}, {"smiles": "COc1ccc(N2CCN(C(=O)CCN(Cc3ccc(F)cc3)c3cccc(-c4ccccc4)c3)CC2)cc1", "IC50": 7.3}, {"smiles": "CC(C)(C)NC(=O)CCN(Cc1ccc(F)cc1)c1ccc(Cl)c(Cl)c1", "IC50": 29.6}, {"smiles": "O=C(CCN(Cc1ccc(F)cc1)c1ccc(Cl)c(Cl)c1)NC1CC1", "IC50": "> 50"}, {"smiles": "Cc1cc(N(CCC(=O)N2CCN(c3ccccc3)CC2)Cc2ccc(F)cc2)ccc1Br", "IC50": 13.9}, {"smiles": "O=C(CCN(Cc1ccc(F)cc1)c1ccc(Cl)c(Cl)c1)N1CCOCC1", "IC50": 14.2}, {"smiles": "O=C(CCN(Cc1ccc(F)cc1)c1cccc(-c2ccccc2)c1)N1CCN(c2ccccc2)CC1", "IC50": 11.3}, {"smiles": "CCOC(=O)c1ccc(N2CCN(C(=O)CCN(Cc3ccc(F)cc3)c3ccc(Cl)c(Cl)c3)CC2)cc1", "IC50": 2.8}, {"smiles": "CCCCN(CC1CC1)C(=O)CCN(Cc1ccc(F)cc1)c1ccc(Cl)c(Cl)c1", "IC50": "> 50"}, {"smiles": "O=C(CCN(Cc1ccc(F)cc1)c1ccc(Cl)c(Cl)c1)N1CCN(c2ncccn2)CC1", "IC50": 11.8}, {"smiles": "O=C(CCN(Cc1ccc(F)cc1)c1ccc(Cl)c(Cl)c1)N1CCN(c2ccccc2)CC1", "IC50": 5.2}, {"smiles": "CCc1cc(N(CCC(=O)N2CCN(c3ccccc3)CC2)Cc2ccc(F)cc2)ccc1Cl", "IC50": 19.5}, {"smiles": "CCOC(=O)c1ccc(N2CCN(C(=O)CCN(Cc3ccc(F)cc3)c3cccc(-c4ccccc4)c3)CC2)cc1", "IC50": 3.1}]}, {"test_system": "Syrian golden hamster", "assay": "Antidyslipidemic activity in high cholesterol/lipid diet fed golden syrian hamster assessed as reduction in LDL-cholesterol levels at 30 mg/kg/day, po administered for 2 weeks relative to control", "assay_type": "functional, Mesocricetus auratus", "set-up": "scale not given: the % may be the effect or the level left", "details": "not given", "outline": "as §1", "units": {"Activity": "%"}, "values": [{"smiles": "CCOC(=O)c1ccc(N2CCN(C(=O)CCN(Cc3ccc(F)cc3)c3cccc(Oc4ccccc4)c3)CC2)cc1", "Activity": 24.6}]}, {"molecular_target": "Cholesteryl ester transfer protein (Homo sapiens) (UniProt P11597)", "assay": "Inhibition of recombinant CETP by BODIPY-CE fluorescence assay", "details": "not given", "units": {"IC50": "µM"}, "values": [{"smiles": "COc1ccc(C(CC(=O)c2ccccc2)Nc2ccc(Cl)cc2)cc1OC", "note": "(configuration not stated)", "IC50": 8.06}]}, {"test_system": "Homo sapiens", "assay": "In vivo inhibition of CETP in human whole plasma at 120 mg for 14 days", "assay_type": "functional, organism-based", "details": "336 h", "units": {"IC50": "µM"}, "values": [{"smiles": "CCOC(=O)N1c2ccc(C(F)(F)F)cc2[C@@H](N(Cc2cc(C(F)(F)F)cc(C(F)(F)F)c2)C(=O)OC)C[C@H]1CC", "note": "[TORCETRAPIB]", "IC50": 0.05}]}]}
